# Measured values from different studies.
# Compare with care: the assays were run in different laboratories.
# Target: Calcium/calmodulin-dependent protein kinase type 1 (CAMK1, Homo sapiens, UniProt Q14012)
SMILES,test,conditions,measurement,result
Cc1nn(C)cc1-c1nc2c(N3CCN(Cc4ccc(Cl)cc4)CC3)c(Cl)cnc2[nH]1,"binding, competition with immobilised ligand",1 µM,remaining binding,100%
Cn1cc(-c2cc(F)cc(N3CCn4c(cc5c4CCCC5)C3=O)c2CO)cc(Nc2ccc(N3CCN(C4COC4)CC3)cn2)c1=O,"enzyme activity, inhibitor",0.1 µM,inhibition,0%
COc1ncccc1-c1cnn2ccc(N3CCN(C(=O)OC(C)C)CC3)nc12,"binding, competition with immobilised ligand",1 µM,remaining binding,100%
N#CC1(c2ccccn2)CCN(Cc2cc(C(=O)O)c(=O)n3ccccc23)CC1,"cell-free assay, competition with immobilised ligand",1 µM,remaining binding,76%
CC(C)(C)c1cc(C=C(C#N)C#N)cc(Br)c1O,"enzyme activity, inhibitor",0.5 µM,remaining activity,97.5%
C#Cc1n[nH]c2c(-c3cn(C(C)c4ccccn4)c(=O)[nH]c3=O)cc(F)cc12 (stereo not shown),"enzyme activity, inhibitor",1 µM,inhibition,-18.7%
COc1cc(Nc2ncc(F)c(Nc3ccc4c(n3)NC(=O)C(C)(C)O4)n2)cc(OC)c1OC,"binding, competition with immobilised ligand",10 µM,inhibition,97%
Cn1cncc1[C@@](O)(COc1ccc(C#N)cc1-c1ccc(OC(F)(F)F)cc1)c1ccc(C#N)cc1,"cell-free assay, competition with immobilised ligand",1 µM,remaining binding,100%
C#Cc1n[nH]c2c(-c3cn([C@@H](C)c4ccccc4)c(=O)[nH]c3=O)cc(F)cc12,"enzyme activity, inhibitor",0.1 µM,inhibition,14.4%
O=c1[nH]c2ccccc2n1C1CCN(Cc2ccc(-c3[nH]c4cc5ncnc5cc4nc3-c3ccccc3)cc2)CC1,cell-free assay,0.5 µM,remaining signal,95.1%
